# Assay outcomes as filed in PubChem BioAssay.
# GPR7 antagonist – antagonists of human GPR7 (neuropeptides B/W receptor 1) | AID 1861 | GPR7-expressing cells, fluorescence antagonist assay | P48145 | inhibition, % at 4.4 µM | actives 1.1% (n = 290,000); in the data active means inhibition above about 16%, passing the limit was not always enough;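 further: cells stimulated with the agonist NPW; 0% = agonist with vehicle and 100% = vehicle without agonist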
# OX1R antag-1 – blocks the human orexin 1 receptor. inhibition, % at 5 µM. CHO/OX1R cells, Fluo-8 calcium fluorescence, orexin A. O43613. actives 0.43% (n = 330,000);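 active means inhibition above its plate's threshold, mean inhibition of all tested compounds on the plate plus 3 SD, cut at about 37% in these data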;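 further: 0% = orexin A challenge wells and 100% = SB-334867-A antagonist wells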
# zfTRPN1 agonist – zebrafish TRPN1 (NompC) channel agonism; HEK293 zebrafish TRPN1-YFP, Fluo-8 calcium fluorescence; 100% = response to 87 µM carbachol; activation, % at 3 µM; actives 0.18% (n = 220,000);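 active means activation above its plate's cutoff, the mean activation of test wells on that plate plus 3 SD, cut at about 19% in these data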;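 further: 0% = DMSO alone and 100% = 87 µM carbachol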
#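 Assay system: Zebrafish TRPN1-YFP in HEK293 cells | Incubation: Dye loading 1 h at 37 °C, then 30 min room temperature | Measured by: Kinetic Fluo-8 fluorescence, ex 470-495, em 515-575 nm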
# OX1R antag-2 – blocks the human orexin 1 receptor. inhibition, % at 6.6 µM. AID 485270. actives 1.8% (n = 330,000). OX1R-expressing cells, FRET antagonist read-out; in the data active means inhibition mostly above about 38%, no sharp cut-off; inactive means mostly below about 40%;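 further: 0% = agonist challenge alone and 100% = reference antagonist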
# TRPML3 ag – human mucolipin-3 channel agonism; Q8TDD5; HEK293 TRPML3-YFP, Fluo-8 calcium fluorescence; 100% = the carbachol control signal; activation, % at 3 µM; actives 0.29% (n = 220,000); AID 1448;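 active means activation above its plate's cutoff, the mean activation of the plate's test wells plus 3 SD, cut at about 12% in these data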;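 further: 0% = DMSO only wells and 100% = carbachol wells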
# Target sequence (Q8TDD5 whole entry, looked up): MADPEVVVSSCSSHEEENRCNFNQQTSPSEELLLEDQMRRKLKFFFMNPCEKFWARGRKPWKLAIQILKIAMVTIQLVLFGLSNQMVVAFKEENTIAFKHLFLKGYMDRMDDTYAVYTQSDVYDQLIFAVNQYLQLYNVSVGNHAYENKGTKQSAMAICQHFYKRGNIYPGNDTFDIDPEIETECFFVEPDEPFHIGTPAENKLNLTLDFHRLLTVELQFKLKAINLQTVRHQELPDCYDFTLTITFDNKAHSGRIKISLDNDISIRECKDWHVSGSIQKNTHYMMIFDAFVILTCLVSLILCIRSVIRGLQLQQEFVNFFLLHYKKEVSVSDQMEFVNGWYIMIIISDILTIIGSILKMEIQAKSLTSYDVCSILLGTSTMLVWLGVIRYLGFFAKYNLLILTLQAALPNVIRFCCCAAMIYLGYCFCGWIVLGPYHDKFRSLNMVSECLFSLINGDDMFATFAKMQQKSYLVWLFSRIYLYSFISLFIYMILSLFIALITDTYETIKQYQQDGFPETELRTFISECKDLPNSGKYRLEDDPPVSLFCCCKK
#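 Test system: TRPML3-YFP stable HEK293 cells. Doses: single point at 3 µM. Incubation: dye loading 1 h 37 °C then 30 min ambient, 125 s read. Signal: Fluo-8 calcium dye fluorescence, ex 470-495, em 515-575 nm. Measure: percent activation from peak-to-basal fluorescence ratio, scaled between DMSO and carbachol.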
# CHO parental Ca – signal in parental CHO cells, OX1R antagonist counter-screen; parental CHO-K1, ATP-induced calcium, Fluo-8 fluorescence; inhibition, % at 5.6 µM; actives 0.63% (n = 330,000); AID 463079;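 active means inhibition above that plate's mean sample inhibition plus 3 SD, cut at about 26% in these data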;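 further: 0% = ATP-challenged DMSO wells and 100% = DMSO wells without ATP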
#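 Material – parental CHO cells · Reagent – ATP stimulus · Compound – single nominal dose of 5.6 µM per compound · Detection – Fluo-8 fluorescence · Read-out basis – percent inhibition of calcium signal · Controls – ATP-challenged DMSO wells low, unchallenged DMSO wells high · Repeats – no replicates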
# OX1R HTRF conf – OX1R (human) antagonism, HTRF confirmed; OX1R-expressing cells, HTRF antagonist assay; actives 49% (n = 1,800); shares compounds with OX1R antag-2; AID 492964; inhibition, % at 6.6 µM; in the data active means inhibition above about 55%;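 further: CHO cells expressing OX1R stimulated with orexin A at about EC80; 0% = agonist challenge alone and 100% = reference antagonist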
# CHO-K1 HTRF cnt – signal in parental CHO-K1 cells, OX1R antagonist counter-screen. actives 48% (n = 1,800). shares compounds with OX1R antag-2. HTRF counterscreen. inhibition, % at 6.6 µM. AID 493232; in the data active means inhibition above about 17%;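 further: 0% = agonist challenge with vehicle and 100% = vehicle alone without agonist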
# * marks the source's active call; other numbers are inactive results; nt = not tested or not shown. Sampled rows, rich in hits. Any-hit rate of the full collection: about 3.2%.
SMILES,GPR7 antagonist,OX1R antag-1,zfTRPN1 agonist,OX1R antag-2,TRPML3 ag,CHO parental Ca,OX1R HTRF conf,CHO-K1 HTRF cnt
CN(CCO)c1cc(N2CCC3(CC2)OCCO3)c2nonc2c1[N+](=O)[O-],-1,-4,1,129*,1,7,60*,56*
O=C1CCC(C(=O)Nc2cccc(S(=O)(=O)Nc3ccccc3F)c2)=NN1,nt,-5,nt,8,nt,-9,nt,nt
O=[N+]([O-])c1cccc(/C=C/c2nc3ccc([N+](=O)[O-])cc3[nH]2)c1,19,17,5,102*,-1,19,21,1
COc1ccc(OC)c(/C=N/NC(=O)c2cc[n+](Cc3ccccc3)cc2)c1,-8,-12,0,108*,1,-2,64*,46*
CC12CCC(C/C1=N\N=C1\NC(=O)/C(=C\c3ccc(Cl)cc3)S1)C2(C)C (stereo unspecified),-9,-3,-1,-1,1,0,nt,nt
COc1cc2cnc(-c3ccsc3)cc2cc1OC,nt,-27,nt,14,nt,-11,nt,nt
O=C(CNc1cccc(F)c1)N1CCc2ccccc2C1,10,-13,nt,10,nt,-8,nt,nt
COc1cccc(C(=O)/C(C#N)=N/Nc2cccc(-c3ccnc(C)n3)c2)c1,-9,-13,6,77*,0,-2,50,18*
CCOC(=O)c1cc2c(=O)n3ccccc3nc2n(CC2CCCO2)c1=NC(=O)/C=C/c1ccccc1 (stereo unspecified),13,-21,0,119*,1,-22,46,42*
COc1ccc(CNC(=O)COC(=O)c2ccc3ncsc3c2)cc1OC,nt,2,nt,-1,nt,-2,nt,nt
CCN1CCN(C(=O)c2cc3cc([N+](=O)[O-])ccc3oc2=O)CC1,-5,-14,0,47,2,3,nt,nt
CCN1C(=O)/C(=C2\C=Cc3ccccc3N2CC)SC1=S,2,-21,-2,34,-1,-8,nt,nt
Cc1c(CCOC(=O)c2ccc(N3CCOCC3)c([N+](=O)[O-])c2)sc[n+]1CC#N,-10,-20,4,28,1,-11,nt,nt
Cc1ccc(C(=O)Nc2cccc(-c3cn4ccccc4n3)c2)cc1,-17,-21,0,44,0,-18,nt,nt
COC(=O)c1ccc(COC(=O)[C@@H]2CC(O)CN2S(=O)(=O)c2ccccc2[N+](=O)[O-])cc1 (stereo partly specified),nt,-20,nt,19,nt,-4,nt,nt
O=C(N/N=C/c1cc(Cl)c(O)c(Cl)c1)c1cc2c(ccc3ccccc32)o1,-22,9,nt,92*,nt,14,54,14
O=c1[nH]c2cc(NCCO)c([N+](=O)[O-])cc2[nH]1,-12,-3,-1,166*,1,0,66*,88*
O=C(COC(=O)c1ccc([N+](=O)[O-])s1)NCc1ccc(F)cc1,-6,-9,0,89*,0,-10,46,48*
Oc1ccc(-c2csc(-c3cccnc3)n2)cc1O,13,-19,0,10,-1,-18,nt,nt
COc1ccc(S(=O)(=O)N/N=C\c2ccc([N+](=O)[O-])o2)c(OC)c1,-7,6,nt,18,nt,0,nt,nt
NCCCC[C@@H]1NC(=O)c2cc([N+](=O)[O-])cc(I)c2SC[C@@H](C(=O)NCC(N)=O)NC(=O)CNC1=O,2,-15,-1,87*,0,-1,31,56*
CC(=O)Nc1ccc(NC(=O)c2nc(S(=O)(=O)Cc3cccc(C)c3)ncc2Cl)cc1,17,25,nt,5,nt,26,nt,nt
Cc1cc(C(=O)OCC(=O)Nc2cccc(S(N)(=O)=O)c2)c2ccccc2n1,-8,10,-1,17,1,6,nt,nt
CCOC(=O)N1CCN(S(=O)(=O)c2ccc(C(=O)N(CCN(C)C)c3nc4ccc(CC)cc4s3)cc2)CC1,-2,-28,nt,12,nt,-10,nt,nt
O=c1cc(N2CCCC2)c2ccccc2o1,0,-7,1,7,-1,3,nt,nt
SMILES,GPR7 antagonist,OX1R antag-1,zfTRPN1 agonist,OX1R antag-2,TRPML3 ag,CHO parental Ca,OX1R HTRF conf,CHO-K1 HTRF cnt
CCc1cc[n+](-c2nc([O-])sc2C=O)cc1,4,-10,2,149*,2,-10,47,62*
O=C(c1cccs1)N1CCN(c2nc3ccccc3s2)CC1,-4,-19,nt,87*,nt,-12,22,2
O=C(CS(=O)c1ccc(C(F)(F)F)cc1[N+](=O)[O-])Oc1ccccc1 (stereo unspecified),14,-7,-1,86*,1,-14,47,13
CCOc1cc(/C=C2\NC(=O)NC2=O)cc([N+](=O)[O-])c1O,-9,-3,2,128*,0,-6,58*,69*
C[C@@H](NC(=O)C1(c2ccccc2)CCN(C(=O)OC(C)(C)C)CC1)C(=O)N[C@@H](C(=O)O)c1ccccc1,-4,-14,nt,87*,nt,-6,13,10
CC(C)(C)[C@H]1COC(=O)[C@@H](Cc2ccc(F)cc2)C/C=C\C[C@@H](CC(=O)N[C@H](CO)Cc2ccccc2)C(=O)N1,nt,-31,nt,8,nt,-28,nt,nt
CC1CCN(C(=O)Cn2c3ccc(F)cc3c3nc4n(c(=O)c32)CCCS4)CC1,-6,-22,nt,91*,nt,-11,20,7
COc1ccc(S(=O)(=O)N2CC(C)N(S(=O)(=O)c3ccc(OC)cc3)CC2C)cc1 (stereo unspecified),nt,-11,nt,11,nt,-2,nt,nt
Cn1cnnc1SCc1ccc(C(=O)N=Nc2c(O)n(C)c3ccccc23)cc1,-14,-15,0,139*,1,-19,54,62*
Nc1nnc(-c2cc3ccccc3oc2=O)s1,-8,-18,0,152*,0,4,36,50*
CC(C)(C)OC(=O)C[C@@H]1C/C=C\C[C@@H](CC(=O)N[C@@H](CO)Cc2ccccc2)C(=O)N2CCC[C@@H]2COC1=O,nt,-24,nt,9,nt,-22,nt,nt
COc1cc(NC(=O)c2c(F)c(F)c(OC)c(F)c2F)ccc1NC(=O)c1cccs1,-17,-27,nt,16,nt,-11,nt,nt
CNc1snc(C)c1C(=O)OC(C)C(=O)c1ccc(F)cc1 (stereo unspecified),nt,-2,nt,15,nt,-20,nt,nt
CCN1C(=O)/C(=C/N(C(C)=O)c2ccccc2)N(c2ccccc2)C1=S,-3,-12,-1,82*,0,-18,28,16
COc1ccc(OCC(=O)c2c(O)c3ccccc3oc2=O)cc1,-8,-6,0,17,2,-17,nt,nt
CC(C)(C)c1ccc(CSc2nnc(-c3ccccn3)n2Cc2ccco2)cc1,-7,-3,-1,24,0,14,nt,nt
COc1ccccc1NC(=O)c1nn(-c2cccc(C(F)(F)F)c2)ccc1=O,-3,12,2,82*,-1,-6,66*,5
Nc1ncc(Br)cc1S(=O)(=O)NCCC(=O)Nc1cccc(Cl)c1,9,6,3,13,0,-1,nt,nt
COCCCn1c(=N)c(C(N)=S)cc2c(=O)n3cccc(C)c3nc21,nt,-10,nt,82*,nt,-28,39,49*
